According to ChEMBL document CHEMBL4689842, “EUbOPEN Chemogenomics Library wave 1” (2021):

System: U2OS
Experiment: Multiplex assay against U2OS
Format: toxicity, cell-based
Conditions: human
Procedure, shortened: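 Four dyes were applied at seeding to live cells: Hoechst33342, BioTracker Green Microtubule Cytoskeleton Dye, MitoTracker Red and Annexin V Alexa Fluor 680. Imaging after compound addition used a CQ1 microscope at 37°C and 5% CO2. CellPathfinder machine-learning gating then sorted cells into Hoechst high-intensity objects or normal cells, normal cells into healthy, pyknosed or fragmented nuclei, and pyknosed cells into mitotic or apoptotic, with tubulin, mitochondrial-mass and membrane-permeability phenotypes given as per cents of healthy-nucleus cells.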

[1] = 12 h, 1 µM, compound concentration 1 uM, replicate 1
[2] = 12 h, 1 µM, compound concentration 1 uM, replicate 2
[3] = 12 h, 10 µM, compound concentration 10 uM, replicate 1
[4] = 12 h, 10 µM, compound concentration 10 uM, replicate 2
[5] = 24 h, 1 µM, compound concentration 1 uM, replicate 1
[6] = 24 h, 1 µM, compound concentration 1 uM, replicate 2
[7] = 24 h, 10 µM, compound concentration 10 uM, replicate 1
[8] = 24 h, 10 µM, compound concentration 10 uM, replicate 2

Cc1nc(-c2cn3c(n2)-c2ccc(-c4cnn(C(C)(C)C(N)=O)c4)cc2OCC3)n(C(C)C)n1 [TASELISIB]
Population Apoptotic (%) [1]: 54% | Population Fragmented Nuclei (%) [1]: 3% | Population Healthy Nuclei (%) [1]: 84% | Population Hoechst High Intensity Objects (%) [1]: 2% | Population Membrane Permeable-Phenotype (%) [1]: 16% | Population Mitochondria Different-Phenotype (%) [1]: 10% | Population Mitotic Cells (%) [1]: 45% | Population Normal (%) [1]: 97% | Population Pyknosed Nuclei (%) [1]: 11% | Population Tubulin-Different-Phenotype (%) [1]: 9% | Total Cell Count [1]: 181 | Population Apoptotic (%) [2]: 16% | Population Fragmented Nuclei (%) [2]: 12% | Population Healthy Nuclei (%) [2]: 77% | Population Hoechst High Intensity Objects (%) [2]: 12% | Population Membrane Permeable-Phenotype (%) [2]: 27% | Population Mitochondria Different-Phenotype (%) [2]: 20% | Population Mitotic Cells (%) [2]: 83% | Population Normal (%) [2]: 87% | Population Pyknosed Nuclei (%) [2]: 9% | Population Tubulin-Different-Phenotype (%) [2]: 25% | Total Cell Count [2]: 89 | Population Apoptotic (%) [3]: 44% | Population Fragmented Nuclei (%) [3]: 5% | Population Healthy Nuclei (%) [3]: 89% | Population Hoechst High Intensity Objects (%) [3]: 2% | Population Membrane Permeable-Phenotype (%) [3]: 12% | Population Mitochondria Different-Phenotype (%) [3]: 19% | Population Mitotic Cells (%) [3]: 55% | Population Normal (%) [3]: 97% | Population Pyknosed Nuclei (%) [3]: 5% | Population Tubulin-Different-Phenotype (%) [3]: 24% | Total Cell Count [3]: 166 | Population Apoptotic (%) [4]: 55% | Population Fragmented Nuclei (%) [4]: 9% | Population Healthy Nuclei (%) [4]: 78% | Population Hoechst High Intensity Objects (%) [4]: 16% | Population Membrane Permeable-Phenotype (%) [4]: 18% | Population Mitochondria Different-Phenotype (%) [4]: 12% | Population Mitotic Cells (%) [4]: 44% | Population Normal (%) [4]: 83% | Population Pyknosed Nuclei (%) [4]: 12% | Population Tubulin-Different-Phenotype (%) [4]: 12% | Total Cell Count [4]: 65 | Population Apoptotic (%) [5]: 40% | Population Fragmented Nuclei (%) [5]: 6% | Population Healthy Nuclei (%) [5]: 80% | Population Hoechst High Intensity Objects (%) [5]: 4% | Population Membrane Permeable-Phenotype (%) [5]: 15% | Population Mitotic Cells (%) [5]: 59% | Population Normal (%) [5]: 95% | Population Pyknosed Nuclei (%) [5]: 13% | Population Tubulin-Different-Phenotype (%) [5]: 12% | Total Cell Count [5]: 240 | Population Apoptotic (%) [6]: 27% | Population Fragmented Nuclei (%) [6]: 20% | Population Healthy Nuclei (%) [6]: 64% | Population Hoechst High Intensity Objects (%) [6]: 6% | Population Membrane Permeable-Phenotype (%) [6]: 21% | Population Mitochondria Different-Phenotype (%) [6]: 6% | Population Mitotic Cells (%) [6]: 72% | Population Normal (%) [6]: 93% | Population Pyknosed Nuclei (%) [6]: 15% | Population Tubulin-Different-Phenotype (%) [6]: 29% | Total Cell Count [6]: 91 | Population Apoptotic (%) [7]: 27% | Population Healthy Nuclei (%) [7]: 91% | Population Hoechst High Intensity Objects (%) [7]: 1% | Population Mitochondria Different-Phenotype (%) [7]: 11% | Population Mitotic Cells (%) [7]: 72% | Population Normal (%) [7]: 98% | Population Pyknosed Nuclei (%) [7]: 4% | Population Tubulin-Different-Phenotype (%) [7]: 26% | Total Cell Count [7]: 168 | Population Apoptotic (%) [8]: 60% | Population Fragmented Nuclei (%) [8]: 4% | Population Healthy Nuclei (%) [8]: 83% | Population Hoechst High Intensity Objects (%) [8]: 4% | Population Membrane Permeable-Phenotype (%) [8]: 13% | Population Mitochondria Different-Phenotype (%) [8]: 15% | Population Mitotic Cells (%) [8]: 40% | Population Normal (%) [8]: 95% | Population Pyknosed Nuclei (%) [8]: 11% | Population Tubulin-Different-Phenotype (%) [8]: 20% | Total Cell Count [8]: 67
